Screening data from PubChem.
NPY-Y2 PAM-ag: NPY-Y2 potentiators or agonists, primary screen, cell-based. activation, % at 3.6 µM. 0.45% of 220,000 active. Neuropeptide Y receptor type 2 (Homo sapiens), P49146. cells expressing NPY-Y2, potentiator/agonist read-out. AID 1359, 2008; in the data active = activation above about 27%;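 note: cells stimulated with NPY near EC25 plus isoproterenol at EC100; 0% = vehicle plus submaximal agonist and 100% = vehicle plus saturating agonist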
NPY Y1 blocker: NPY-Y1 receptor antagonists, primary screen, cell-based. 1% of 200,000 active. AID 1040, 2008. Neuropeptide Y receptor type 1 (Homo sapiens), P25929. HEK293-CNG Y1 cells, membrane potential fluorescence; NPY at EC95, then isoproterenol. inhibition, % at 3.6 µM;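 active = inhibition above the campaign mean inhibition of all tested compounds plus 3 SD, cut at about 20% in these data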;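 note: 0% = DMSO wells given NPY plus isoproterenol and 100% = isoproterenol alone without NPY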
Target sequence (P25929 whole entry, looked up): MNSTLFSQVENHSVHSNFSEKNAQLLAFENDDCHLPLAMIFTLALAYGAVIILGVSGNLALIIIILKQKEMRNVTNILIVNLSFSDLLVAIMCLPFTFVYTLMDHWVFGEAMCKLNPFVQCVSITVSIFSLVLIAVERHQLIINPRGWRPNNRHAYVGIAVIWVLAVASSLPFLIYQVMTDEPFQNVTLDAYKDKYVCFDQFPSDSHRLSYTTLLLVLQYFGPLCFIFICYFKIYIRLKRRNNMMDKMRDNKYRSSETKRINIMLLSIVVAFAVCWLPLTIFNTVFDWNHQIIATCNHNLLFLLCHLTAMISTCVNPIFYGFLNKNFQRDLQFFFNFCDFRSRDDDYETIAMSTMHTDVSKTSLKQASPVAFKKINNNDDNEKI
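Material: HEK293 Y1/CNG channel cell line; also added: NPY (25 nM), isoproterenol (1 µM), Ro 20-1724 (25 µM); doses: one concentration, 3.6 µM, in 0.4% DMSO; schedule: compound incubation 1 h at room temperature, readout 45 min post-stimulation; technique: membrane potential fluorescence; measure: fluorescence ratio normalized to % inhibition between controls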
NPY-Y2 antag: NPY-Y2 receptor antagonists, primary screen, cell-based; NPY-Y2 expressing cells, antagonist mode; inhibition, % at 2.7 µM; 0.99% of 140,000 active; in the data active = inhibition above about 17%;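 note: 0% = vehicle with agonist challenge and 100% = reference antagonist with challenge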
NPY-Y1 PAM-ag: NPY-Y1 receptor potentiators or agonists, primary screen, cell-based | Neuropeptide Y receptor type 1 (Homo sapiens), P25929 | NPY-Y1 expressing cells, potentiator/agonist activation | activation, % at 3.6 µM | 0.37% of 220,000 active; in the data active = activation above about 33%, passing the limit was not always enough;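 note: cells stimulated with NPY at EC10 then isoproterenol at EC100; 0% = low agonist plus stimulus and 100% = saturating agonist plus stimulus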
* = called active by the depositor; . = not tested or not shown. In the library only some 1.9% were active in any assay of this set; here they are far more common.

SMILES	NPY-Y2 PAM-ag	NPY Y1 blocker	NPY-Y2 antag	NPY-Y1 PAM-ag
OCc1cc(C(O)CNCCCCCCOCCCCc2ccccc2)ccc1O (stereo not given)	86.0*	-11.3	.	77.6*
O=C(Nc1ccc(F)cc1)c1nn(-c2ccccc2)c(=O)cc1Cl	53.1*	-11.0	.	63.1*
CO/C=C\C=C/c1nnn(-c2ccc(Cl)cc2)n1	8.6	2.8	2.7	-4.5
O=C(OCc1nnc(-c2ccccc2)o1)c1ccco1	-12.9	2.2	-2.2	-3.2
Cc1ccc(NC(=O)c2cc(-c3ccccc3)nn2-c2ccccc2)cc1	15.9	1.6	1.7	32.6
COC(=O)CNC(c1ccccc1)c1cc(C)ccc1NC(=O)CNC(=O)OCc1ccccc1 (stereo not given)	-21.8	29.0*	37.8*	-34.3
CCOC(=O)CN1C(=O)CN(c2ccc(C)cc2)C1=O	-5.2	2.6	3.9	-23.6
CC1=CC(C)(C)N(C(=O)c2ccccc2)c2ccc(C)cc21	6.7	16.3	10.7	4.4
CCOC(=O)C1CCCN(CC(O)COc2ccccc2C(C)=O)C1 (stereo not given)	37.5*	-7.0	1.7	62.0*
CCOc1ccc(NS(=O)(=O)c2ccc3c(c2)CCN3C(=O)C2CCC2)cc1	-9.3	9.1	6.9	-27.8
O=C(O)/C=C\C(=O)Nc1ccccc1C(=O)N1CCN(c2ccc(Cl)cc2)CC1	31.2*	1.8	1.0	90.7*
O=S(=O)(Nc1ccc(-n2cnnn2)cc1)c1ccc(F)c(F)c1F	-23.2	.	.	14.2
CCN(CC(=O)Nc1ccc(OC)c(Cl)c1)CC(=O)NC(C)C	-0.4	12.9	.	-1.9
COc1ccc(-c2noc(C(=O)NCc3ccccc3Cl)n2)cc1OC	-5.8	24.9*	.	-10.2
CN(C)c1nc(NCc2ccccc2)nc(SCC(=O)Nc2ccccc2Cl)n1	-3.3	25.6*	42.9*	2.1
Cc1ccc(-n2c(SCC(=O)N(C)C3CCS(=O)(=O)C3)nc3ccccc3c2=O)cc1 (stereo not given)	-13.3	7.8	.	-4.9
c1cc2c3c(cccc3c1)NC1(CCC3(CC1)Nc1cccc4cccc(c14)N3)N2	56.1*	.	.	60.5*
O=C(Nc1ccc(Cl)c(Cl)c1)c1csc(-c2ccccc2)n1	3.9	8.0	2.6	-5.7
CC(C)c1ccc(/C=C(\NC(=O)c2ccccc2)C(=O)NCCCN2CCOCC2)cc1	-12.1	.	.	3.9
c1ccc(C[n+]2cccc3c4ccccc4ccc32)cc1	35.7*	-5.1	13.2	12.9
CC(NC(=O)CNC(=O)C(Cc1ccccc1)NC(=O)OCc1ccccc1)C(N)=O (stereo not given)	14.1	0.4	.	-2.6
CCOc1cccc(C(=O)Nc2ccccc2N2CCN(C(=O)C(C)C)CC2)c1	-9.9	21.1*	21.1*	-9.3
CC(NC(=S)N1CCN(c2ccccc2)CC1)c1ccccc1 (stereo not given)	6.9	.	.	26.7
Nc1c(-c2ccc(Cl)cc2)cnn1-c1cccc(C(F)(F)F)c1	25.5	0.0	3.2	15.8
CC(=O)Oc1ccc(-c2cccc(C(=O)N(C)c3ccc(O)cc3)c2)cc1	4.4	-1.3	.	-17.3
SMILES	NPY-Y2 PAM-ag	NPY Y1 blocker	NPY-Y2 antag	NPY-Y1 PAM-ag
Cc1nc(SC(C(=O)c2ccccc2)c2ccccc2)nc2ccccc12 (stereo not given)	-6.3	6.2	8.7	-15.4
CCCN(CCC)S(=O)(=O)c1ccc(Cl)c([N+](=O)[O-])c1	77.1*	-12.8	.	76.6*
COc1ccc(N2CCN(C(=O)c3cc4c(s3)-c3ccccc3S(=O)(=O)C4)CC2)cc1	67.4*	.	.	81.3*
CCN(CC)C(=O)CSc1nc2c(sc(=S)n2-c2ccccc2)c(=O)[nH]1	1.5	-1.3	.	18.8
Cc1ccc(Nc2c(-c3ccc(N4CCOCC4)cc3)nc3ncccn23)c(C)c1	67.2*	-9.7	-5.2	57.5*
Cc1ccc(NC(=O)CCC(=O)OCC(=O)c2ccc(Oc3ccc([N+](=O)[O-])cc3)cc2)cc1C	16.0	-3.7	-2.2	-9.6
COc1ccc(C2Nc3ccccc3C(=O)N2Cc2ccco2)cc1CN1C(=O)c2ccccc2C1=O (stereo not given)	-9.0	-3.6	0.8	30.0
CC(Sc1nc(NCc2ccccc2)nc(N(C)C)n1)C(=O)Nc1ccccc1 (stereo not given)	-41.1	17.0	12.1	-40.9
CC1CCN(c2nc(CN3CCCCC3)nc3scc(-c4ccccc4)c23)CC1	-11.2	41.5*	47.2*	-41.5
CCOC(=O)C1CCCN(CC(O)COc2ccc(OC)cc2C(C)(C)C)C1 (stereo not given)	48.8*	-5.2	2.3	41.2*
Cc1ccc(C(=O)C[n+]2cc(-c3ccc(C)cc3)n3c2CCCCC3)cc1	-10.3	79.1*	31.6*	-34.8
Cc1ccc(C)c(CSc2nnc(-c3cccs3)n2Cc2ccco2)c1	-4.0	52.6*	24.2*	2.5
CN=C(Nc1ccc(C(=O)OC)s1)c1ccc(Cl)cc1	3.5	-0.9	.	7.7
CCOC(=O)C1=C(C)NC(=O)NC1c1ccsc1 (stereo not given)	39.6*	-7.5	0.4	111.0*
COc1ccc(NC(=O)COC(=O)Cc2c(F)cccc2Cl)cc1OC	-8.3	3.3	.	5.0
c1ccc(OCCn2c(-c3ccco3)nc3ccccc32)cc1	-21.4	7.7	4.8	-30.4
COC(=O)CNC(c1ccccc1)c1cc(C)ccc1NC(=O)c1cccc(Cl)c1 (stereo not given)	-6.0	28.4*	17.2*	-27.1
N#Cc1c(NC(=O)CSc2nnc(-c3ccco3)n2-c2ccccc2)sc2c1CCC2	42.6*	-4.3	1.5	110.5*
CCCCC(CC)CNC(=O)CC1Nc2c3ccccc3nc(=S)n2C1=O (stereo not given)	-9.5	-3.1	.	1.2
Cc1ccc([N+](=O)[O-])cc1NC(=O)CN(C(=O)c1ccccc1Cl)C1CCCCC1	10.9	50.0*	25.9*	-9.1
Cc1cccc(OCCn2c(-c3ccco3)nc3ccccc32)c1	-11.3	26.2*	20.3*	-49.7
CCC(C)(C)NC(=O)CN(CCc1cccc(C)c1)C(=O)c1csnn1	12.6	2.4	.	0.8
CC(Sc1nc(N)c2c3c(sc2n1)CSC(C)(C)C3)C(=O)Nc1ccccc1 (stereo not given)	-16.2	22.1*	53.1*	-12.2
CCOC(=O)c1ccc(CC(=O)c2ccc(O)cc2O)o1	34.9*	-2.8	1.7	34.4
N#CCCn1cc(C(=O)N2CCOCC2)c(-c2ccc3c(c2)OCCO3)n1	9.0	-1.1	.	16.9
SMILES	NPY-Y2 PAM-ag	NPY Y1 blocker	NPY-Y2 antag	NPY-Y1 PAM-ag
O=[N+]([O-])c1cc(Cl)ccc1N1CCCC1	-2.8	7.3	.	4.1
CCN(CC)CCCN=Cc1c(O)n(Cc2ccccc2)c(=O)c2ccccc12	-11.5	2.6	3.7	0.2
O=C1c2ccccc2C(=O)c2c(Nc3ccc(CCO)cc3)ccc(O)c21	116.6*	.	.	120.7*
COc1cc(/C=N/NC(=O)CSc2nc3ccccc3n2C)cc(OC)c1OC	-20.5	9.8	0.4	-20.1
COc1ccc2nc(Nc3nc(C)c(C(C)=O)s3)sc2c1	34.2*	-1.8	-2.8	40.7*
O=C(COC(=O)CSc1cccc2cccc(Cl)c12)Nc1ncc(C(F)(F)F)cc1Cl	-20.9	1.6	13.8	-44.2
